Many of the other results were omitted from the sample, so hits are more common in it than they were.
INS-1E rescue – preserves ATP levels in cytokine-treated INS-1E cells; AID 488910; INS-1E cytokine-induced death, ATP luminescence, 48 h; normalised: neutral wells 0, positive control 100; protection from cytokine-induced ATP loss, % at 10 µM; 0.1% of 20,000 active;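 active means mean replicate protection from cytokine-induced ATP loss at least 50% and at least 75% of replicates each reaching 50%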
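assay system = INS-1E rat insulinoma cells | amount = 8000 cells per well | medium = phenol-red-free RPMI with 5% fetal bovine serum | doses = one compound concentration, pin transfer | timing = 48 h cytokine plus compound treatment, 10 min reagent incubation | also added = IL-1β, TNF-α and IFN-γ cytokine mix | signal = CellTiter-Glo luminescence measuring cellular ATP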
A1 apoptosis 2 – compounds inhibiting A1, read as caspase activation | MEF A1-2A-BIM cells, caspase-Glo luminescence, 3 h; percent of clofoctol response, DMSO zero | caspase activation, % (test concentration not listed) | 24,000 tested, under 10 active | AID 2465; in the data active means caspase activation above about 5.9%
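Evaluation: Caspase-3/7 activity from luminescence increase | Assay system: A1-2A-BIM mouse embryonic fibroblasts | Quantity: 2500 MEF cells/well | Medium: RPMI-1640 plus 10% FBS | Detection: Caspase-Glo 3/7 luminescence, 1 h at room temperature | Dosing: 50 nL compound per well, pinned | Timing: Cells settled overnight, compound exposure 3 h at 37 °C, 5% CO2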
T cruzi intra – blocks T. cruzi growth inside host cells. activity score (inhibition), % at 5.01 µM. 4.9% of 22,000 active. intracellular Trypanosoma cruzi in host cells, plate reader. AID 651903; in the data active means activity score above about 55%;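 further: parasites and compound incubated about four days before reading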
A number is an active result; – = inactive; · = not tested or not shown.

SMILES	INS-1E rescue	A1 apoptosis 2	T cruzi intra
C[C@@H]1CN([C@H](C)CO)C(=O)Cc2cc(NC(=O)Nc3ccc(C(F)(F)F)cc3)ccc2O[C@H]1CN(C)Cc1ccc(Oc2ccccc2)cc1	–	–	61.6
C[C@@H]1CCCCO[C@H](CN(C)C(=O)Nc2ccc(C(F)(F)F)cc2)[C@@H](C)CN([C@H](C)CO)C(=O)c2cc(NC(=O)Cc3ccccc3)ccc2O1	–	–	71
Cc1noc(C)c1S(=O)(=O)Nc1ccc2c(c1)C(=O)N([C@H](C)CO)C[C@@H](C)[C@@H](CN(C)Cc1ccc(C(=O)Nc3ccccc3N)cc1)O2	–	–	64.7
C[C@@H]1CCCCO[C@@H](CN(C)S(=O)(=O)c2ccccc2)[C@@H](C)CN([C@@H](C)CO)C(=O)c2cc(NS(C)(=O)=O)ccc2O1	·	–	·
C[C@H](CO)N1C[C@H](C)[C@H](CN(C)C(=O)NC2CCCCC2)Oc2ncc(C#Cc3ccc(F)cc3)cc2C1=O	–	–	–
Cc1ccc(S(=O)(=O)Nc2ccc3c(c2)C(=O)N([C@@H](C)CO)C[C@H](C)[C@@H](CN(C)C(=O)Nc2ccccc2)OCCCC[C@@H](C)O3)cc1	·	–	·
CC(C)NC(=O)Nc1ccc2c(c1)CC(=O)N([C@H](C)CO)C[C@@H](C)[C@@H](CN(C)C)O2	–	·	–
CO[C@H]1O[C@H](CO)[C@@H](OC(=O)Nc2cccc(F)c2)[C@H](OC(=O)Nc2ccc3c(c2)OCO3)[C@H]1OC(=O)Nc1ccc2c(c1)OCO2	·	–	·
Cc1noc(C)c1S(=O)(=O)Nc1ccc2c(c1)CC(=O)N([C@H](C)CO)C[C@H](C)[C@H](CN(C)Cc1ccc(C(=O)Nc3ccccc3N)cc1)O2	–	·	75.5
C[C@@H]1CN([C@H](C)CO)C(=O)Cc2cc(NS(=O)(=O)c3ccc(F)cc3)ccc2O[C@@H]1CN(C)Cc1ccccc1	–	–	62
C[C@@H]1CN([C@@H](C)CO)C(=O)Cc2cc(NC(=O)NC3CCCCC3)ccc2O[C@@H]1CN(C)Cc1ccc(Cl)c(Cl)c1	–	·	–
C[C@@H]1CN([C@@H](C)CO)C(=O)c2cccc(NS(=O)(=O)c3ccccc3)c2O[C@@H]1CN(C)Cc1ccc(-c2ccccc2)cc1	–	·	87.3
C[C@H](CO)N1C[C@H](C)[C@H](CN(C)Cc2ccc(Oc3ccccc3)cc2)Oc2c(NC(=O)C3CC3)cccc2C1=O	–	–	–
Cc1ccc(S(=O)(=O)Nc2ccc3c(c2)C(=O)N([C@H](C)CO)C[C@H](C)[C@H](CN(C)S(=O)(=O)c2ccccc2)O3)cc1	·	–	74
C[C@H](CO)N1C[C@H](C)[C@H](CN(C)C(=O)Nc2cccc3ccccc23)OCCCC[C@H](C)Oc2ccc(N(C)C)cc2C1=O	·	–	·
C[C@H](CO)N1C[C@H](C)[C@H](CN(C)C(=O)Nc2ccc(C(F)(F)F)cc2)Oc2c(NC(=O)Nc3ccc(C(F)(F)F)cc3)cccc2C1=O	–	·	78.3
C[C@@H]1CCCCO[C@@H](CN(C)Cc2ccc(Cl)c(Cl)c2)[C@@H](C)CN([C@@H](C)CO)C(=O)c2cc(NC(=O)Nc3cccc4ccccc34)ccc2O1	·	–	·
COc1ccc(CN(C)C[C@@H]2Oc3ccc(NC(=O)Cc4cn(C)c5ccccc45)cc3CC(=O)N([C@H](C)CO)C[C@H]2C)cc1	–	–	65
Cc1ccc(S(=O)(=O)Nc2cccc3c2O[C@@H](CN(C)Cc2ccc(-c4ccccc4)cc2)[C@@H](C)CN([C@@H](C)CO)C3=O)cc1	–	·	73.9
C[C@@H]1CCCCO[C@@H](CN(C)Cc2ccc(C(F)(F)F)cc2)[C@@H](C)CN([C@H](C)CO)C(=O)c2cc(NC(=O)Nc3ccc4c(c3)OCO4)ccc2O1	–	–	70
C[C@@H]1CCCCO[C@@H](CN(C)Cc2ccccc2)[C@H](C)CN([C@@H](C)CO)C(=O)c2cc(NC(=O)Nc3cccc4ccccc34)ccc2O1	·	–	·
C[C@H]1CN([C@@H](C)CO)C(=O)c2cccc(NS(=O)(=O)c3ccccc3)c2O[C@@H]1CN(C)CC1CC1	–	·	–
C[C@@H]1CCCCO[C@@H](CN(C)C(=O)CCCN(C)C)[C@@H](C)CN([C@@H](C)CO)C(=O)c2cc(NC(=O)c3ccccc3)ccc2O1	·	–	·
C[C@@H]1CN([C@@H](C)CO)C(=O)c2cc(NC(=O)Nc3cccc4ccccc34)ccc2O[C@@H]1CN(C)S(=O)(=O)c1ccc(F)cc1	–	–	–
C[C@H](CO)N1C[C@H](C)[C@H](CN(C)Cc2ccc(Cl)c(Cl)c2)Oc2ccc(NC(=O)Cc3cn(C)c4ccccc34)cc2CC1=O	–	–	–
SMILES	INS-1E rescue	A1 apoptosis 2	T cruzi intra
Cc1ccc(S(=O)(=O)Nc2cccc3c2O[C@H](CN(C)Cc2ccc(Oc4ccccc4)cc2)[C@@H](C)CN([C@@H](C)CO)C3=O)cc1	–	·	–
COC(=O)CCCCCCC(=O)N/N=C/c1cc(C)ccc1O	–	–	–
CNC[C@@H]1Oc2c(NS(=O)(=O)c3ccc(F)cc3)cccc2C(=O)N([C@@H](C)CO)C[C@@H]1C	–	·	–
C[C@H](CO)N1C[C@H](C)[C@H](CN(C)Cc2ccc3c(c2)OCO3)Oc2ncc(-c3cccc(F)c3)cc2C1=O	–	–	–
C[C@@H]1CN([C@@H](C)CO)C(=O)c2cccc(NC(=O)CCCCCC(=O)Nc3ccccc3N)c2O[C@@H]1CN(C)S(=O)(=O)c1ccc(F)cc1	–	–	–
Cc1noc(C)c1S(=O)(=O)Nc1ccc2c(c1)C(=O)N([C@@H](C)CO)C[C@H](C)[C@@H](CN(C)Cc1ccc(C(=O)Nc3ccccc3N)cc1)O2	–	–	–
CC(C)NC(=O)N(C)C[C@@H]1Oc2ccc(NS(=O)(=O)c3cn(C)cn3)cc2CC(=O)N([C@@H](C)CO)C[C@H]1C	·	–	·
C[C@@H]1CN([C@H](C)CO)C(=O)c2cccc(NC(=O)c3ccc(-c4nccs4)cc3)c2O[C@@H]1CN(C)S(=O)(=O)c1ccc(Cl)cc1	–	·	–
COc1ccc(S(=O)(=O)N(C)C[C@H]2Oc3ccc(NC(=O)NC(C)C)cc3CC(=O)N([C@@H](C)CO)C[C@@H]2C)cc1	–	·	–
C[C@@H]1CN([C@H](C)CO)C(=O)c2cccc(NC(=O)Nc3ccccc3)c2O[C@@H]1CN(C)Cc1ccc(C(=O)Nc2ccccc2N)cc1	–	–	70.2
Cc1ccc(S(=O)(=O)Nc2cccc3c2O[C@@H](CN(C)Cc2ccc4c(c2)OCO4)[C@@H](C)CN([C@H](C)CO)C3=O)cc1	–	·	–
N#Cc1ccc(/C=N/NC(=O)CCCCCC(=O)NO)cc1	·	–	·
C[C@H](CO)N1C[C@H](C)[C@@H](CN(C)Cc2ccc(Oc3ccccc3)cc2)Oc2c(NC(=O)NC3CCCCC3)cccc2C1=O	–	·	69.8

Source: PubChem
